In ChEMBL document CHEMBL1138485, “Discovery of inducible nitric oxide synthase (iNOS) inhibitor development candidate KD7332, part 1: Identification of a novel, potent, and selective series of quinolinone iNOS dimerization inhibitors that are orally active in rodent pain models” (J Med Chem, 2009):

Target: T1, Nitric oxide synthase 3 (Homo sapiens) (UniProt P29474)
T1 sequence (whole entry): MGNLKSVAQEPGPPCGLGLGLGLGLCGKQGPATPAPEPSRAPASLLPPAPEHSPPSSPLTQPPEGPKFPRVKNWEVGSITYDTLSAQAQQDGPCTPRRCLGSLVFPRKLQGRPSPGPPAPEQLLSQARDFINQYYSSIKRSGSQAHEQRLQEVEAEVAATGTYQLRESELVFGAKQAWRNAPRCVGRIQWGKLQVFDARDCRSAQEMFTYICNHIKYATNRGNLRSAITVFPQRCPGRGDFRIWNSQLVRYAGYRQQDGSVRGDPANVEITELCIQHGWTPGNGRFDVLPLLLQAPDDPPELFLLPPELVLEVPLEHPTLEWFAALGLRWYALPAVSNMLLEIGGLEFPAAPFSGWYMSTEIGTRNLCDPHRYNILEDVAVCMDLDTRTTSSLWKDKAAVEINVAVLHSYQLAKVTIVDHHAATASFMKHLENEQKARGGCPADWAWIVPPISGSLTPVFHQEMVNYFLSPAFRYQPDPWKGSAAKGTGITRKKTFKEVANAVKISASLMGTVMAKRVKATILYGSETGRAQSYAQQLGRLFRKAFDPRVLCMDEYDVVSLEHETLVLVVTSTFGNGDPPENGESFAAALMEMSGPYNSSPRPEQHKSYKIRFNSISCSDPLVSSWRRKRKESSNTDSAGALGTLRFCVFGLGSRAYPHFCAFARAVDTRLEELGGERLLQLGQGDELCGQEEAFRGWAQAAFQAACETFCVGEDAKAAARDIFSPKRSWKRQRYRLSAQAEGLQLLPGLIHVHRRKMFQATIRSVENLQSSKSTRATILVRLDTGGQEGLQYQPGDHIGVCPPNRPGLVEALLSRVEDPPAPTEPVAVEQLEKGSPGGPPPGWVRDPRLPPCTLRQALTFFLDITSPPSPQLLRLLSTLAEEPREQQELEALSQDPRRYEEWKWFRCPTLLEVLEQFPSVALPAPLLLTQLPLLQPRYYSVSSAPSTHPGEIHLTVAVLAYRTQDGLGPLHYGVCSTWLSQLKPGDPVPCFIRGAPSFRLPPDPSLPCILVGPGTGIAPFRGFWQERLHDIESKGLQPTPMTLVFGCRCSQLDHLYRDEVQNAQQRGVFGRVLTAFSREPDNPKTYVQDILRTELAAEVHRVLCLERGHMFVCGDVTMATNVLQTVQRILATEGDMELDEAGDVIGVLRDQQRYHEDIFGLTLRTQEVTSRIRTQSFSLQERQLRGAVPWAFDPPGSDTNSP
Assay: Inhibition of human eNOS expressed in HEK293 cells assessed as NO production at 100 uM by transient transfection assay relative to BBS-4
Format: cell-based
How it was run: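 HEK293 cells transiently transfected with human eNOS (15 µg plasmid) or nNOS (10 µg plasmid), Fugene 6 at 3:1 µL:µg, 4 h at 37 °C, 10% CO2. Plated at 5 × 10⁵ cells/mL with compound; SEITU 100 µM final as positive control. After 24 h, activated with A23187 (83 nM final, eNOS) or ionomycin (30 µM final, nNOS). After 18 h more, NO read by DAN fluorescence. Inhibition is relative to the maximal inhibition by the control dimerization inhibitor. 3 runs, 10-point curves, n = 3/point.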

inhibition: < 50%
Structure (SMILES): CC(C)C(=O)N(Cc1cc(=O)[nH]c2c(F)cccc12)c1cccc(Cl)c1
